As usually defined, the inhibition is how much of the control response was suppressed.

SMILES strings stand for the structures. Activity calls are given as the source filed them. The calls are words filed in the database; no cut-off is given here. A value given as a limit tells only on which side of the number the result lay.

The source of these data is ChEMBL document CHEMBL3600355, “The importance of the 6- and 7-positions of tetrahydroisoquinolines as selective antagonists for the orexin 1 receptor” (Bioorg Med Chem, 2015).

In assay [1] the target is T1, Orexin receptor type 2 (Homo sapiens) (UniProt O43614).
T1 sequence (whole entry): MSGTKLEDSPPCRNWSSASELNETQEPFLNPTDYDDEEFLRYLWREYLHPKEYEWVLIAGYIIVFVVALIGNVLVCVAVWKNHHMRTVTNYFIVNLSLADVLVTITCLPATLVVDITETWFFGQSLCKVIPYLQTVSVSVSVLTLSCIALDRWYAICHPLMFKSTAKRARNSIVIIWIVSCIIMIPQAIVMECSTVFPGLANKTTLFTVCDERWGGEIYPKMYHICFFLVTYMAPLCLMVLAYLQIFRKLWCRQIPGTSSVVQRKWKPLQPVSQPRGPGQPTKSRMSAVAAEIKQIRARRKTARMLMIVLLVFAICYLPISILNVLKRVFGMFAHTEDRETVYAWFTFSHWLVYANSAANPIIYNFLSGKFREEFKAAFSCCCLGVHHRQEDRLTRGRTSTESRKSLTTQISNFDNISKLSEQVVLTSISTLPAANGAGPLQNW
The assay is described as follows: Agonist activity at human OX2 receptor expressed in CHO-RD-HGA16 cells assessed as induction of calcium mobilization at 10 uM measured every 1.52 secs over 60 secs by calcium 5 dye-based fluorescence assay. Format: functional, cell-based. In a few lines:
(§1)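 Stable CHO-RD-HGA16 lines overexpressing human OX1 or OX2, plated overnight at 25,000 cells/well, 37°C, 5% CO2. Loaded 45 min with Calcium 5 dye in HBSS/20 mM HEPES/2.5 mM probenecid, pH 7.4. Compound tested alone at 10 μM; fluorescence (ex 485/em 525 nm) read every 1.52 s for 60 s.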
A general note: A change in cytosolic calcium serves as a functional read-out for many receptors and channels.

For assay [2], the species on record is Homo sapiens. Kind of assay: Selectivity ratio of Ke(app) for human OX2 receptor to Ke(app) for human OX1 receptor.
The target in assay [3] is T2, Orexin/Hypocretin receptor type 1 (Homo sapiens) (UniProt O43613).
T2 sequence (whole entry): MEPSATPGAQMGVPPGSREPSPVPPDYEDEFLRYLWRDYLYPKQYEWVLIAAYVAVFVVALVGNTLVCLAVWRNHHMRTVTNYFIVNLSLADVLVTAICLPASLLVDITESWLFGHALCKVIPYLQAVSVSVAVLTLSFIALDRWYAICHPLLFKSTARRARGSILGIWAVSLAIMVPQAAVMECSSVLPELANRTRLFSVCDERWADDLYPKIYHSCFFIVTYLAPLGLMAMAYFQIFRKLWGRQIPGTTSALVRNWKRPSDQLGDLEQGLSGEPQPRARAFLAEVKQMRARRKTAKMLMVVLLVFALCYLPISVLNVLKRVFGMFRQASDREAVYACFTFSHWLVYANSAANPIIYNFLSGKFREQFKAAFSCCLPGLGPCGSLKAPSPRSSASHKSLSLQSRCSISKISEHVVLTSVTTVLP
Kind of assay: Agonist activity at human OX1 receptor expressed in CHO-RD-HGA16 cells assessed as induction of calcium mobilization at 10 uM measured every 1.52 secs over 60 secs by calcium 5 dye-based fluorescence assay. Format: functional, cell-based. In a few lines:
as §1

The species entered for assay [4] is Homo sapiens. The assay is described as follows: Selectivity for human OX1 receptor over human OX2 receptor.
Assay [5] concerns the target T1, Orexin receptor type 2 (Homo sapiens). Kind of assay: Antagonist activity at human OX2 receptor expressed in CHO-RD-HGA16 cells assessed as inhibition of orexin-A-induced calcium mobilization at 10 uM preincubated for 15 mins followed by orexin-A addition measured every 1.52 secs over 60 secs by calcium 5 dye-based fluorescence assay relative to control. It counts as functional, cell-based. In short, it runs like this: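 OX2 stable CHO-RD-HGA16 cells, Calcium 5 dye-loaded, were pre-incubated 15 min at 37°C with compound at 10 μM before orexin A addition. Calcium fluorescence was read every 1.52 s for 60 s and percent inhibition of the orexin A response recorded.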

As to `CCCOc1ccc2c(c1)C(Cc1ccc(OC)c(OC)c1)N(CC(=O)NCc1ccccc1)CC2` (stereo unspecified), the outcome in assay [1] and in assay [3] was inactive. In addition, the Ratio Ke in assay [2] stood at 108.

For the molecule `CCOc1ccc2c(c1)C(Cc1ccc(OC)c(OC)c1)N(CC(=O)NCc1ccccc1)CC2` (stereo unspecified), the Ratio Ke in assay [4] is 268. Also, the result in assay [1] and in assay [3] was inactive. For the same molecule, the inhibition in assay [5] was less than 50%.

With `COc1ccc(CC2c3cc(OC(C)C)ccc3CCN2CC(=O)NCc2ccccc2)cc1OC` (stereo unspecified), the Ratio Ke in assay [4] stood at 201. Further, the outcome in assay [1] and in assay [3] was inactive. Further, the inhibition in assay [5] was less than 50%.
